Laboratory results as given in ChEMBL document CHEMBL2321765 (J Med Chem, 2013).

Legend:
CYP3A4 [1] = target: T1, CYP3A4 (Homo sapiens, UniProt P08684); test: Time dependent inhibition of CYP3A4 in human liver microsomes using testosterone as substrate at 10 uM preincubated for 30 mins by LC-MS-MS analysis relative to control; format: ADME, Microsome; settings: probe testosterone, read-out: TDI
Procedure, shortened: (§1)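 CYP3A4 metabolism of testosterone was measured after 0 or 30 min preincubation of enzyme with test article at the indicated concentration. Activity lost via preincubation, relative to the zero-minute control with the same inhibitor, was the end point. 6β-OH testosterone was detected by LC-MS/MS with cortisone as internal standard.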

CYP3A4 [2] = target: T1, CYP3A4; test: Inhibition of CYP3A4 in human liver microsomes using testosterone as substrate at 10 uM by LC-MS-MS analysis relative to control; format: ADME, Microsome; settings: probe testosterone
[3] = Volume of distribution at steady state in dog; format: ADME, organism-based, Canis lupus familiaris; settings: in vivo, read-out: Vdss
[4] = Oral bioavailability in rat; format: ADME, organism-based; settings: in vivo
[5] = Oral bioavailability in dog; format: ADME, organism-based, Canis lupus familiaris; settings: in vivo
[6] = Plasma clearance in dog; format: ADME, organism-based, Canis lupus familiaris
[7] = target: Voltage-gated inwardly rectifying potassium channel KCNH2 (Homo sapiens, UniProt Q12809); test: Inhibition of human ERG
[8] = Volume of distribution at steady state in rat; format: ADME, organism-based; settings: in vivo, read-out: Vdss
[9] = Half life in dog; format: ADME, organism-based, Canis lupus familiaris; settings: in vivo
[10] = Half life in rat; format: ADME, organism-based; settings: in vivo
[11] = Plasma clearance in rat; format: ADME, organism-based
Cytochrome P450 3A4 = Cytochrome P450 3A4 (Homo sapiens, UniProt P08684); test: Time dependent inhibition of CYP3A4 in human liver microsomes using testosterone as substrate by LC-MS-MS analysis relative to control; format: ADME, Microsome; procedure, shortened: as §1
Sequence of Cytochrome P450 3A4 (P08684 whole entry): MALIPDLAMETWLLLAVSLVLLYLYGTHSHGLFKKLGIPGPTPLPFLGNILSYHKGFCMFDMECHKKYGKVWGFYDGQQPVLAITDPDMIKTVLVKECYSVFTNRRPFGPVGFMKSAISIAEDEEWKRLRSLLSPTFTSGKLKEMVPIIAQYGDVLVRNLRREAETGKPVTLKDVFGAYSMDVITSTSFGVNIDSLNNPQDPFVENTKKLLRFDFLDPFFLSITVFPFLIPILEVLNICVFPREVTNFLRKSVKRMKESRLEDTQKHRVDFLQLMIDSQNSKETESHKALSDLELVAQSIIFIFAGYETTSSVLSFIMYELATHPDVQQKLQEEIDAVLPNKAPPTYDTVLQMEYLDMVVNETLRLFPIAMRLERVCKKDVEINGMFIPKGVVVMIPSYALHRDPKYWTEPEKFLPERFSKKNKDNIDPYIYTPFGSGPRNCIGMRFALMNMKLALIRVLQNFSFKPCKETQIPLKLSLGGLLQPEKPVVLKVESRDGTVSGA

T1 sequence (P08684 whole entry): as above
Sequence of Voltage-gated inwardly rectifying potassium channel KCNH2 (Q12809 whole entry): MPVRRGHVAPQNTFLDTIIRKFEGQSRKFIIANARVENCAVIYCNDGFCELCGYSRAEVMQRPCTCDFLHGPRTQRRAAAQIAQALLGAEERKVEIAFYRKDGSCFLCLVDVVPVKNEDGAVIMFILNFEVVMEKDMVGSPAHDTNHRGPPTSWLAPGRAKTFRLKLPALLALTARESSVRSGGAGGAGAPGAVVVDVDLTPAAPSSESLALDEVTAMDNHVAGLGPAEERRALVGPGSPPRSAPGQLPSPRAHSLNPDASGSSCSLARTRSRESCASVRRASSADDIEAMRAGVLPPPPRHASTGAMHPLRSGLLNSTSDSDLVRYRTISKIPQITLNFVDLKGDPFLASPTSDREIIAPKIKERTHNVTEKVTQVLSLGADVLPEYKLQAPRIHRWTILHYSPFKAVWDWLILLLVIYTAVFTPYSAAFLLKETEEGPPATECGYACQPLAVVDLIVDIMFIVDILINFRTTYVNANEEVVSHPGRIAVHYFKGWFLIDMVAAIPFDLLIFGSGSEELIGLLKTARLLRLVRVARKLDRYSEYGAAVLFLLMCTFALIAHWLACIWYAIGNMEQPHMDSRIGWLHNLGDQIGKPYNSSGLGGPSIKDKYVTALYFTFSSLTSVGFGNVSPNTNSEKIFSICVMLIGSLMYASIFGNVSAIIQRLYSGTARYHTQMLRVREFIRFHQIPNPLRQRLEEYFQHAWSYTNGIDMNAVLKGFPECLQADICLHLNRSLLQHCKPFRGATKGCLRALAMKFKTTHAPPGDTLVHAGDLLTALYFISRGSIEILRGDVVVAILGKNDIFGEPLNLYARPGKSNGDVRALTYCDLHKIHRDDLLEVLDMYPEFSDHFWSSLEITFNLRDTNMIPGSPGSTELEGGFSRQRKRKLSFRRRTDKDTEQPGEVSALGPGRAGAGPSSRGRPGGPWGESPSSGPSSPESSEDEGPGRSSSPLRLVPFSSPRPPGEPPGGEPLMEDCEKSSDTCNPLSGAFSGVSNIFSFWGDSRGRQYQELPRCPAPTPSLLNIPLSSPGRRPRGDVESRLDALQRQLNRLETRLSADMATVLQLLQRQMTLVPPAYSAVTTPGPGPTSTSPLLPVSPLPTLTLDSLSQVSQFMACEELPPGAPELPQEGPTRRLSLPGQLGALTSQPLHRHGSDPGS

| inhibition at 30 min, 10 µM (CYP3A4 [1]) [%] | inhibition at 10 µM (CYP3A4 [2]) [%] | Structure (SMILES) | also measured |
| --- | --- | --- | --- |
| 30 | 30 | Cn1cc(-c2cnc3ccc4ccc(CS(=O)(=O)N[C@@H]5CCCC[C@H]5N)cc4c(=O)c3c2)cn1 | – |
| 35 | 0 | CNS(=O)(=O)Cc1ccc2ccc3ncc(-c4cnn(C)c4)cc3c(=O)c2c1 | – |
| 26 | 0 | Cn1cc(-c2cnc3ccc4ccc(CS(N)(=O)=O)cc4c(=O)c3c2)cn1 | – |
| 1 | 29 | Cn1cc(-c2cnc3ccc4ccc(CS(=O)(=O)NCC5CCCCN5)cc4c(=O)c3c2)cn1 (centres undefined) | – |

Continued, molecule first:

| Structure (SMILES) | inhibition at 30 min, 10 µM (CYP3A4 [1]) [%] | inhibition at 10 µM (CYP3A4 [2]) [%] | also measured |
| --- | --- | --- | --- |
| Cn1cc(-c2cnc3ccc4ccc(CS(=O)(=O)NCC5COCCO5)cc4c(=O)c3c2)cn1 (centres undefined) | 35 | 0 | – |
| CN(C)S(=O)(=O)Nc1ccc2ccc3ncc(-c4cnn(C)c4)cc3c(=O)c2c1 | 30 | – | Vd [3]: 3.5 L/kg; bioavailability [4]: 24%; bioavailability [5]: 16%; clearance [6]: 57 mL/min/kg; inhibition (INH) [7]: Not Active; Vd [8]: 2.5 L/kg; half-life [9]: 48 min; half-life [10]: 42 min; clearance [11]: 40 mL/min/kg |
| Cn1cc(-c2cnc3ccc4ccc(CS(=O)(=O)NCc5cccnc5)cc4c(=O)c3c2)cn1 | 0 | 30 | – |
| Cn1cc(-c2cnc3ccc4ccc(CC(=O)NCc5ccccn5)cc4c(=O)c3c2)cn1 | – | – | TDI (Cytochrome P450 3A4): < 10% |
| Cn1cc(-c2cnc3ccc4ccc(CS(=O)(=O)NCc5cccc[n+]5[O-])cc4c(=O)c3c2)cn1 | 0 | 24 | – |
| Cn1cc(-c2cnc3ccc4ccc(CS(=O)(=O)NCc5ccc(F)cc5F)cc4c(=O)c3c2)cn1 | 17 | 42 | – |
| Cn1cc(-c2cnc3ccc4ccc(CS(=O)(=O)NCc5cnsc5)cc4c(=O)c3c2)cn1 | 13 | 67 | – |
